The values that follow come from ChEMBL document CHEMBL3407498, “Design, synthesis and 3D-QSAR studies of novel 1,4-dihydropyridines as TGFβ/Smad inhibitors” (Eur J Med Chem, 2015).

Assay [1] relates to HEK293. Put plainly: Inhibition of TGFbeta/Smad in TGFbeta-2/activin A-stimulated HEK293 cells preincubated at 2.5 uM for 2 hrs before stimulation measured after 20 to 22 hrs by firefly/renilla luciferase reporter assay. In kind it is cell-based. The following applies: Homo sapiens. The essentials: (§1)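 HEK293T cells co-transfected with SBE-4 firefly luciferase and TK-driven renilla luciferase plasmids, replated after 12-14 h, rested 2 h, then given compound, DMSO and TGFβ-2 or Activin A (10 ng/mL). Firefly and renilla signals read after 20-22 h by dual luciferase kit. Triplicate wells; data normalized to DMSO (0% inhibition), mean ± SD of 2-4 independent experiments.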

The nature of assay [2]: Inhibition of TGFbeta/Smad in TGFbeta-2/activin A-stimulated HEK293 cells preincubated for 2 hrs before stimulation measured after 20 to 22 hrs by firefly/renilla luciferase reporter assay. In kind it is cell-based. The following applies: Homo sapiens. The essentials: as §1

Turning to `CC1(C)CC(=O)C2=C(C1)NC1=C(C(=O)c3ccccc31)C2c1ccccc1` (stereo not drawn), the inhibition in assay [1] is 11%.

In turn, `CCNC(=O)C1=C(C)NC2=C(C(=O)CC(C)(C)C2)C1c1ccc(-c2ccccc2)cc1` (stereo not drawn) returned an inhibition in assay [1] of 31%.

For the compound `CCOC(=O)C1=C(C)NC2=C(C(=O)CC(C)(C)C2)C1c1ccc(-c2ccncc2)cc1` (stereo not drawn), in assay [2], inhibition was half-maximal at 6140 nM (IC50). The compound further came in with an inhibition in assay [1] of 27%.

Consider `COC(=O)C1=C(C)NC2=C(C(=O)CC(C)C2)C1c1ccc(-c2ccccc2)cc1` (stereo not drawn), for which the inhibition in assay [1] was found to be 21%.

Compound `CCOC(=O)C1=C(C)NC2=C(C(=O)CC(C)(C)C2)C1c1ccc(C(C)(C)C)cc1` (stereo not drawn) displayed an inhibition in assay [1] of 90%.

On to `CCOC(=O)C1=C(C)NC2=C(C(=O)NCC2)C1c1ccc(-c2ccccc2)cc1` (stereo not drawn), for which the inhibition in assay [1] was found to be 21%.

`CCNCC1=C(C(=O)OCC)C(c2ccc(-c3ccccc3)cc2)C2=C(CC(C)(C)CC2=O)N1` (stereo not drawn): the IC50 in assay [2] was determined as 3440 nM. This compound also yielded an inhibition in assay [1] of 64%.

In assay [2], `CC1=C(C(=O)NCc2ccccc2)C(c2ccc(-c3ccccc3)cc2)C2=C(CC(C)(C)CC2=O)N1` (stereo not drawn) yielded an IC50 of 5190 nM. Moreover, in assay [1], the inhibition is 32%.

In turn, `CCOC(=O)C1=C(C)NC2=C(C(=O)CC(C)(C)C2)C1c1ccc(-c2ccc(N(C)C)cc2)cc1` (stereo not drawn) displayed an IC50 in assay [2] of 330 nM. The inhibition in assay [1] turned out to be 95%.

Regarding `CCOC(=O)C1=C(C)NC2=C(C(=O)CC(C)(C)C2)C1c1ccc(-c2ccc(C)cc2)cc1` (stereo not drawn), the IC50 in assay [2] was 350 nM. The compound also gave an inhibition in assay [1] of 94%.

`CCOC(=O)C1=C(C)NC2=C(C(=O)CC(C)(C)C2)C1c1ccc(-c2ccc(O)cc2)cc1` (stereo not drawn) came in with an IC50 in assay [2] of 730 nM. In assay [1], this compound came in with an inhibition of 74%.

With `CCOC(=O)C1=C(C)NC2=C(C(=O)CC(C)(C)C2)C1c1ccccc1OC(F)(F)F` (stereo not drawn), the inhibition in assay [1] amounted to 9%.

In the case of `CCOC(=O)C1=C(COC)NC2=C(C(=O)CC(C)(C)C2)C1c1ccc(-c2ccccc2)cc1` (stereo not drawn), the IC50 in assay [2] stood at 1890 nM. The inhibition in assay [1] was determined as 78%.

In assay [1], `CCOC(=O)C1=C(C)NC2=C(C(=O)CC(C)(C)C2)C1c1ccccc1` (stereo not drawn) gave an inhibition of 2%.

The compound `COC(=O)C1=C(C(=O)O)NC2=C(C(=O)CC(C)(C)C2)C1c1ccc(-c2ccccc2)cc1` (stereo not drawn) gave an inhibition in assay [1] of 4%.

`CCOC(=O)C1=C(C)NC2=C(C(=O)CC(C)(C)C2)C1c1ccc(-c2ccc(OC(F)(F)F)cc2)cc1` (stereo not drawn) had an IC50 in assay [2] of 480 nM. Further, the inhibition in assay [1] stood at 95%.

Turning to `CCOCCOC(=O)C1=C(C)NC(C)=C(C(=O)OCCOCC)C1c1ccccc1OC(F)(F)F`, the inhibition in assay [1] worked out at 4%.

As for `CCCCC(=O)C1=C(C)NC2=C(C(=O)CC(C)(C)C2)C1c1ccc(-c2ccccc2)cc1` (stereo not drawn), in assay [2], the IC50 worked out at 560 nM. In assay [1], this compound displayed an inhibition of 80%.

In the case of `CCOC(=O)C1=C(N)NC2=C(C(=O)CC(C)(C)C2)C1c1ccc(-c2ccccc2)cc1` (stereo not drawn), the IC50 in assay [2] worked out at 1330 nM. This compound had an inhibition in assay [1] of 61%.

On to `CC1(C)CC(=O)C2=C(C1)NC1=C(C(=O)CC(C)(C)C1)C2c1ccccc1`, for which the inhibition in assay [1] worked out at 21%.

For `C=CCOC(=O)C1=C(C)NC2=C(C(=O)CC(C)(C)C2)C1c1ccc(-c2ccccc2)cc1` (stereo not drawn), the IC50 in assay [2] amounted to 620 nM. The inhibition in assay [1] was determined as 91%.

The compound `CCOC(=O)C1=C(C)NC2=C(C(=O)CC(C)(C)C2)C1c1ccc(-c2ccc(F)cc2)cc1` (stereo not drawn) yielded an IC50 in assay [2] of 1230 nM. In addition, the inhibition in assay [1] was determined as 74%.

In assay [2], `CCOC(=O)C1=C(C)NC2=C(C(=O)CC(C)(C)C2)C1c1ccc(-c2ccccc2)cc1` (stereo not drawn) registered an IC50 of 850 nM. The compound further gave an inhibition in assay [1] of 83%.

The compound `C#Cc1ccc(C2C(C(=O)OCC)=C(C)NC3=C2C(=O)CC(C)(C)C3)cc1` (stereo not drawn) showed an IC50 in assay [2] of 1710 nM. For the same compound, the inhibition in assay [1] was found to be 59%.

For `CCCCCCCCCCCCOC(=O)C1=C(C)NC2=C(C(=O)CC(C)(C)C2)C1c1ccc(-c2ccccc2)cc1` (stereo not drawn), in assay [1], the inhibition was determined as 0%.

In assay [2], `CC1=C(C(=O)OC(C)C)C(c2ccc(-c3ccccc3)cc2)C2=C(CC(C)(C)CC2=O)N1` (stereo not drawn) came in with an IC50 of 660 nM. In addition, in assay [1], the inhibition was found to be 85%.

For `CCOC(=O)C1=C(C)NC2=C(C(=O)CC(C)(C)C2)C1c1cc(OC)c(OC)c(OC)c1` (stereo not drawn), in assay [1], the inhibition worked out at 5%.

In turn, `COC(=O)C1=C(C(=O)OC)C(c2ccc(-c3ccccc3)cc2)C2=C(CC(C)(C)CC2=O)N1` (stereo not drawn) returned an IC50 in assay [2] of 2010 nM. Moreover, the inhibition in assay [1] came to 46%.

The compound `CCC(=O)C1=C(CC)NC2=C(C(=O)CC(C)(C)C2)C1c1ccc(-c2ccccc2)cc1` (stereo not drawn) returned an IC50 in assay [2] of 1630 nM. The compound also returned an inhibition in assay [1] of 62%.

The compound `CCOC(=O)C1=C(N)NC2=C(C(=O)CC(C)(C)C2)C1c1ccc(C(C)(C)C)cc1` (stereo not drawn) registered an IC50 in assay [2] of 510 nM. In addition, in assay [1], the inhibition came out at 89%.

`CC1=C(C#N)C(c2ccc(-c3ccccc3)cc2)C2=C(CC(C)(C)CC2=O)N1` (stereo not drawn) yielded an IC50 in assay [2] of 2950 nM. The inhibition in assay [1] was 44%.

Take `CCOC(=O)C1=C(C)NC2=C(C(=O)CC(C)(C)C2)C1c1ccc(O)c(OC)c1` (stereo not drawn): the inhibition in assay [1] amounted to 8%.

Take `CCN(CC)CCN1C2=C(C(=O)CC(C)(C)C2)C(c2ccccc2)C2=C1CC(C)(C)CC2=O`: the inhibition in assay [1] amounted to 12%.

The compound `CCCC(=O)C1=C(C)NC2=C(C(=O)CC(C)(C)C2)C1c1ccc(-c2ccccc2)cc1` (stereo not drawn) yielded an IC50 in assay [2] of 500 nM. The inhibition in assay [1] is 84%.

`CC1=C(C(=O)OC2CCCC2)C(c2ccc(-c3ccccc3)cc2)C2=C(CC(C)(C)CC2=O)N1` (stereo not drawn) yielded an IC50 in assay [2] of 1110 nM. In addition, the inhibition in assay [1] turned out to be 77%.

For `CC1(C)CC(=O)C2=C(C1)NC1=C(C(=O)NC1)C2c1ccc(-c2ccccc2)cc1` (stereo not drawn), in assay [1], the inhibition came to 28%.

Take `CC1(C)CC(=O)C2=C(C1)NC1=C(C(=O)c3ccccc31)C2c1ccc(-c2ccccc2)cc1` (stereo not drawn): in assay [2], the IC50 was found to be 1260 nM. The same compound registered an inhibition in assay [1] of 70%.

Regarding `CCOC(=O)C1=C(C(=O)OCC)C(c2ccc(-c3ccccc3)cc2)C2=C(CC(C)(C)CC2=O)N1` (stereo not drawn), in assay [2], the IC50 came to 1800 nM. In addition, the inhibition in assay [1] was 56%.

As to `CCCNCC1=C(C(=O)OCC)C(c2ccc(-c3ccccc3)cc2)C2=C(CC(C)(C)CC2=O)N1` (stereo not drawn), the midpoint of inhibition in assay [2], the IC50, lay at 1600 nM. The inhibition in assay [1] was 57%.

`CC1(C)CC(=O)C2=C(C1)NC1=C(C(=O)OC1)C2c1ccc(-c2ccccc2)cc1` (stereo not drawn) displayed an IC50 in assay [2] of 4300 nM. For the same compound, the inhibition in assay [1] is 37%.

`CCOC(=O)C1=C(C)NC2=C(C(=O)CC(C)(C)C2)C1c1ccc(-c2ccc(S(C)(=O)=O)cc2)cc1` (stereo not drawn) displayed an IC50 in assay [2] of 2760 nM. Also, in assay [1], the inhibition amounted to 44%.

In assay [2], `CCCOC(=O)C1=C(C)NC2=C(C(=O)CC(C)(C)C2)C1c1ccc(-c2ccccc2)cc1` (stereo not drawn) gave an IC50 of 490 nM. The compound also registered an inhibition in assay [1] of 93%.

For `CCOC(=O)C1=C(C)NC2=C(C(=O)CC(C)(C)C2)C1c1ccc(-c2ccc(C(F)(F)F)cc2)cc1` (stereo not drawn), the IC50 in assay [2] was 970 nM. Besides, the inhibition in assay [1] came out at 88%.

For `CCOC(=O)C1=C(C)NC2=C(C(=O)CC(C)(C)C2)C1c1ccc(-c2ccc(Br)cc2)cc1` (stereo not drawn), in assay [2], the IC50 is 460 nM. Besides, in assay [1], the inhibition worked out at 94%.

In assay [2], `CC1=C(C(=O)OCC(C)C)C(c2ccc(-c3ccccc3)cc2)C2=C(CC(C)(C)CC2=O)N1` (stereo not drawn) returned an IC50 of 420 nM. This counts as sub-micromolar.

For `CC1=C(C(=O)OC(C)(C)C)C(c2ccc(-c3ccccc3)cc2)C2=C(CC(C)(C)CC2=O)N1` (stereo not drawn), half-maximal inhibition in assay [2] (IC50) required 670 nM. This compound returned an inhibition in assay [1] of 84%.

The compound `CCOC(=O)C1=C(C)NC2=C(C(=O)CC(C)(C)C2)C1c1ccc(-c2ccc(C#N)cc2)cc1` (stereo not drawn) gave an IC50 in assay [2] of 1790 nM. This compound gave an inhibition in assay [1] of 52%.

Take `CCN1CC2=C(C1=O)C(c1ccc(-c3ccccc3)cc1)C1=C(CC(C)(C)CC1=O)N2` (stereo not drawn): the IC50 in assay [2] is 5030 nM. Moreover, the inhibition in assay [1] was found to be 25%.

Compound `CCOC(=O)C1=C(C(=O)O)NC2=C(C(=O)CC(C)(C)C2)C1c1ccc(-c2ccccc2)cc1` (stereo not drawn) showed an inhibition in assay [1] of 0%.

On to `CC1(C)CC(=O)C2=C(C1)NC1=C(C(=O)N(Cc3ccccc3)C1)C2c1ccc(-c2ccccc2)cc1` (stereo not drawn), for which the IC50 in assay [2] is 870 nM. Besides, the inhibition in assay [1] amounted to 82%.

The compound `CCOC(=O)C1=C(C)NC2=C(C(=O)CC(C)(C)C2)C1c1ccc(-c2ccc(OC)cc2)cc1` (stereo not drawn) yielded an IC50 in assay [2] of 420 nM. In addition, the inhibition in assay [1] amounted to 93%.

`CCOC(=O)C1=C(C)NC2=C(C(=O)CC(C)(C)C2)C1c1ccc(-c2ccc(Cl)cc2)cc1` (stereo not drawn) returned an IC50 in assay [2] of 760 nM. Moreover, in assay [1], the inhibition stood at 91%.

As to `CCCOCCOC(=O)C1=C(C)NC2=C(C(=O)CC(C)(C)C2)C1c1ccc(-c2ccccc2)cc1` (stereo not drawn), the inhibition in assay [1] was 0%.
